Laboratory results published in ChEMBL document CHEMBL1153311, “Inhibitory activity of prostaglandin E2 production by the synthetic 2'-hydroxychalcone analogues: Synthesis and SAR study” (Bioorg Med Chem Lett, 2009).

What was measured:
RAW264.7 = assay: Cytotoxicity against mouse RAW264.7 cells assessed as cell viability at 10 uM by MTT assay; type: functional; conditions: read-out: Activity
Outline: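 RAW 264.7 mouse macrophage-like cells tested with or without LPS; viability read by MTT assay and reported as percent cell […]; values are the mean of three experiments.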

[1] = target: T1, Prostaglandin G/H synthase 2 (Homo sapiens, UniProt P35354); assay: Inhibition of COX2
T1 sequence (P35354 whole entry): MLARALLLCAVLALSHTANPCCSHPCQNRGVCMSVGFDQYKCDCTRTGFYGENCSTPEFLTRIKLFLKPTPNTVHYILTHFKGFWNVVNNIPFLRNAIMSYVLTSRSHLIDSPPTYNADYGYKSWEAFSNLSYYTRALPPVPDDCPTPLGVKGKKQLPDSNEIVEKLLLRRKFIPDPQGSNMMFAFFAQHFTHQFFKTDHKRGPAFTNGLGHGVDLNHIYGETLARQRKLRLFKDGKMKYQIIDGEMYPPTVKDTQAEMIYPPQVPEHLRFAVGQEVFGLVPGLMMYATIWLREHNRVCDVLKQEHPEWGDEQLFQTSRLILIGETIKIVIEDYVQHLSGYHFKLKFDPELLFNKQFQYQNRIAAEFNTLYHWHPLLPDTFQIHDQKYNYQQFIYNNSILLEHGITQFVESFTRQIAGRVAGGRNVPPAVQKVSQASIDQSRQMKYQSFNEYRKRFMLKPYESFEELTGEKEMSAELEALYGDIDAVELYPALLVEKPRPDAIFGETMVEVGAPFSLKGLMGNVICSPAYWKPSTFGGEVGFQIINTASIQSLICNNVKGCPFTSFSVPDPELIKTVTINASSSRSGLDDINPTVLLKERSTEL
Outline: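 RAW 264.7 mouse macrophage cells were plated at 2 × 10⁵ cells/well and treated with LPS for 24 h to induce COX-2, then washed. Compounds in DMSO were added in fresh medium containing arachidonic acid for 2 h. PGE₂ released into the medium was measured by EIA, and inhibition was expressed as the mean of three experiments.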

[2] = target: T2, Prostaglandin G/H synthase 2 (Mus musculus, UniProt Q05769); assay: Inhibition of COX2-mediated PGE2 production in LPS-stimulated mouse RAW264.7 cells by enzyme immunoassay
T2 sequence (Q05769 whole entry): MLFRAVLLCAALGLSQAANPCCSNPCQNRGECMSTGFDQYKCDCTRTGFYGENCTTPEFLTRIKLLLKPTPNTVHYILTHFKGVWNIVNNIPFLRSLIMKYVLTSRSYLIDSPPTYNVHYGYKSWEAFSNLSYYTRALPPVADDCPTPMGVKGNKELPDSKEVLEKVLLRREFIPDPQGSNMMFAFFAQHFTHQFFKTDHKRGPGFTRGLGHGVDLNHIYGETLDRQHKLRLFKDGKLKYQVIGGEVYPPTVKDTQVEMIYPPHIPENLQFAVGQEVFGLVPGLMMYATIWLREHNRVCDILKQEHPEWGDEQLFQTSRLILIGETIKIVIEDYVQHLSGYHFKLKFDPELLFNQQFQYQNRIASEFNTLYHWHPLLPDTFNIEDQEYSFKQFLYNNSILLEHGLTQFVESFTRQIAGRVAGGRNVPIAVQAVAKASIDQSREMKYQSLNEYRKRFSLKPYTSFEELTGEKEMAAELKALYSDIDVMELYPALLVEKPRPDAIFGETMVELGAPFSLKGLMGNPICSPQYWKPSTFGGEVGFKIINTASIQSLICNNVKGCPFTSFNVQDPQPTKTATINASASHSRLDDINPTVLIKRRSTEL

| IC50 [1] [µM] | IC50 [2] [µM] | Compound | viability at 10 µM (RAW264.7) [%] |
| --- | --- | --- | --- |
| – | – | Cc1ccc(/C=C/C(=O)c2ccccc2O)cc1 | 152 |
| 2.7 | – | CC(=O)c1cc(C(C)=O)c2c(=O)cc(-c3ccccc3)oc2c1 | – |
| – | – | COc1ccc(/C=C/C(=O)c2ccccc2O)cc1OCc1ccccc1 | 102 |
| – | 1.07 | COc1c(O)cc(O)c2c(=O)cc(-c3ccccc3)oc12 [WOGONIN] | 111 |
| – | – | O=C(/C=C/c1ccc(-c2ccccc2)cc1)c1ccccc1O | 135 |
| – | – | COc1ccc(/C=C/C(=O)c2ccccc2O)cc1 | 115 |
| – | – | COc1ccc(/C=C/C(=O)c2ccccc2O)c(OC)c1 | 107 |
| – | 4.6 | O=C(/C=C/c1ccc(OCc2ccccc2)c(OCc2ccccc2)c1)c1ccccc1O | 103 |
| – | 4.1 | O=C(/C=C/c1ccc(OCc2ccccc2)cc1)c1ccccc1O | 99 |
| – | – | O=C(/C=C/c1ccc(Cl)cc1)c1ccccc1O | 141 |
| – | – | O=C(/C=C/c1ccc(OC(F)(F)F)cc1)c1ccccc1O | 87 |
| – | – | O=C(/C=C/c1ccc2c(c1)OCO2)c1ccccc1O | 118 |
| – | – | O=C(/C=C/c1ccc(Cl)c(Cl)c1)c1ccccc1O | 155 |
| – | – | CSc1ccc(/C=C/C(=O)c2ccccc2O)cc1 | 85 |
| – | – | O=C(/C=C/c1cccc(Br)c1)c1ccccc1O | 90 |
| – | – | CS(=O)(=O)Nc1ccc([N+](=O)[O-])cc1OC1CCCCC1 [NS-398] | 104 |
| – | – | O=C(/C=C/c1ccc(Br)cc1)c1ccccc1O | 162 |
| – | – | O=C(/C=C/c1ccccc1)c1ccccc1O [2'-HYDROXYCHALCONE] | 119 |
| – | 6.2 | COc1cc(/C=C/C(=O)c2ccccc2O)cc(OC)c1OC | 65 |
| – | 3.8 | COc1cccc(/C=C/C(=O)c2ccccc2O)c1OC | 93 |
| – | – | COc1ccc(/C=C/C(=O)c2ccccc2O)cc1Br | 159 |
